These results are taken from ChEMBL document CHEMBL2203110, “Inhibition of HIV-1 capsid assembly: optimization of the antiviral potency by site selective modifications at N1, C2 and C16 of a 5-(5-furan-2-yl-pyrazol-1-yl)-1H-benzimidazole scaffold” (Bioorg Med Chem Lett, 2012).

Data set [1] can be described thus: Permeability of the compound across human Caco2 cells. It is filed as ADME, cell-based. The settings on record: Caco-2, read-out: permeability.
The target in data set [2] is T1, Structural capsid protein (Human immunodeficiency virus 1, UniProt Q76129). Kind of data set: Inhibition of HIV1 capsid protein binding to fluorescein labeled 3-(5-(3-ethyl-5-(5-methylfuran-2-yl)-1H-pyrazol-1-yl)-1-((6-oxo-1,6-dihydropyridin-3-yl)methyl)-1H-benzo[d]imidazol-2-yl)-4-hydroxybenzoic acid after 15 mins by fluorescence polarization assay. The gist of the method:
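CA-NC protein (40 nM) mixed with 40 nM fluorescein probe plus serially diluted compounds in Tris pH 8.0, 100 mM NaCl, CHAPS, DTT buffer with 2% DMSO before mixing. 15 min incubation, then fluorescence polarization read. Wells without compound defined 0% displacement; probe-only wells defined 100%.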

A short description of data set [3]: Half life in rat liver microsomes. It is filed as ADME, Microsome.
Data set [4] can be described thus: Half life in human liver microsomes. It is filed as ADME, Microsome.
For data set [5], the system named is Human immunodeficiency virus 1. Kind of data set: Antiviral activity against HIV1. It is filed as functional, organism-based. The gist of the method:
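Cell-based HIV-1 replication assay. EC50 is the concentration that inhibits virus replication by 50%.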

Data set [6] concerns the target T1, Structural capsid protein. Kind of data set: Inhibition of HIV1 capsid protein assembly using 5'-fluorescein-labeled (TG)25 oligonucleotide after 2 hrs by fluorometry-based capsid disassembly assay. The gist of the method:
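Biotin-(TG)25 oligonucleotide (25 nM, overnight) immobilized on neutravidin wells; CA-NC (2 µM) assembled with 100 nM 5'-fluorescein (TG)25 in Tris pH 8.0/NaCl/ZnSO4/CHAPS/BSA/DTT buffer, 2 h RT, washed. Serially diluted compounds (buffer + 0.125% DMSO) added 2 h RT; washes, SDS release, captured fluorescence read. Ten-point curves fitted; IC50 = concentration giving 50% disassembly.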

T1 sequence (Q76129 whole entry): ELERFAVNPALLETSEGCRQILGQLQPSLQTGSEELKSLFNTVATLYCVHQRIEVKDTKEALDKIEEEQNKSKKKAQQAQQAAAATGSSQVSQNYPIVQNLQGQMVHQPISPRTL

On to `CCc1cc(-c2ccc(C(F)(F)F)o2)n(-c2ccc3c(c2)nc(-c2cc(C(=O)N4CCCC4)ccc2O)n3Cc2cc(C)c(=O)n(C)c2)n1`, for which the Papp in data set [1] was determined as 7.2 ×10⁻⁶ cm/s. Also, the IC50 in data set [2] is 67 nM. The half-life in data set [3] was found to be 18 min; in data set [4] it was 10 min. For the same compound, in data set [5], the EC50 worked out at 27 nM.

Take `CCc1cc(-c2ccc(C)o2)n(-c2ccc3c(c2)nc(-c2ccccc2O)n3Cc2ccc(OC)c(O)c2)n1`: the IC50 in data set [6] was 410 nM. In data set [5], this compound returned an EC50 of 6400 nM.

For `CCc1cc(-c2ccc(C)o2)n(-c2ccc3c(c2)nc(-c2cc(F)ccc2O)n3Cc2ccc(OC)c(O)c2)n1`, the midpoint of inhibition in data set [6], the IC50, lay at 280 nM. For the same compound, in data set [5], the EC50 amounted to 10000 nM.

`CCc1cc(-c2ccc(C)o2)n(-c2ccc3c(c2)nc(-c2cc(C(=O)O)ccc2O)n3Cc2ccc(OC)c(O)c2)n1`: the IC50 in data set [2] worked out at 550 nM; in data set [6], 88 nM. The compound also had a concentration for a half-maximal effect (EC50) in data set [5] of 6100 nM.

In data set [6], `CCc1cc(-c2ccc(C)o2)n(-c2ccc3c(c2)nc(-c2cc(C(=O)N(C)C)ccc2O)n3Cc2ccc(OC)c(O)c2)n1` yielded an IC50 of 120 nM. The same compound yielded a half-maximal effective concentration (EC50) in data set [5] of 630 nM.

With `CCc1cc(-c2ccc(C)o2)n(-c2ccc3c(c2)nc(-c2ccccc2O)n3Cc2ccc(=O)[nH]c2)n1`, the IC50 in data set [2] is 690 nM; in data set [6], 55 nM. The EC50 in data set [5] is 260 nM.

`CCc1cc(-c2ccc(C)o2)n(-c2ccc3c(c2)nc(-c2cc(F)ccc2O)n3Cc2ccc(=O)[nH]c2)n1` displayed a 50% inhibitory concentration (IC50) in data set [6] of 41 nM. In addition, in data set [5], a half-maximal response (EC50) required 260 nM.

`CCc1cc(-c2ccc(C)o2)n(-c2ccc3c(c2)nc(-c2cc(C(=O)O)ccc2O)n3Cc2ccc(=O)[nH]c2)n1`: the half-inhibitory concentration (IC50) in data set [2] stood at 650 nM; in data set [6] it was 56 nM. In data set [5], this compound gave a concentration giving a half-maximal response (EC50) of over 46000 nM.

With `CCc1cc(-c2ccc(C)o2)n(-c2ccc3c(c2)nc(-c2cc(C(=O)N(C)C)ccc2O)n3Cc2ccc(=O)[nH]c2)n1`, the IC50 in data set [2] stood at 44 nM; in data set [6] it was 49 nM. Also, a half-maximal response in data set [5] (EC50) required 590 nM.

In data set [2], `CCc1cc(-c2ccc(C(F)(F)F)o2)n(-c2ccc3c(c2)nc(-c2cc(C(=O)N(C)C)ccc2O)n3Cc2ccc(=O)[nH]c2)n1` showed a concentration for half-maximal inhibition (IC50) of 59 nM. In addition, the midpoint of the response in data set [5], the EC50, lay at 91 nM.

Regarding `CCc1cc(-c2ccc(C(F)(F)F)o2)n(-c2ccc3c(c2)nc(-c2cc(C(=O)N4CCCC4)ccc2O)n3Cc2ccc(=O)[nH]c2)n1`, the Papp in data set [1] is 0.19 ×10⁻⁶ cm/s. Also, the IC50 in data set [2] turned out to be 61 nM. The half-life came out at 45 min in data set [3] and 30 min in data set [4]. Moreover, in data set [5], the EC50 was 62 nM.

Consider `CCc1cc(-c2ccc(C(F)(F)F)o2)n(-c2ccc3c(c2)nc(-c2cc(C(=O)N4CCCC4)ccc2O)n3Cc2c[nH]c(=O)c(C)c2)n1`, for which the Papp in data set [1] was determined as 6.8 ×10⁻⁶ cm/s. The concentration for half-maximal inhibition (IC50) in data set [2] was determined as 38 nM. The results for the half-life in data set [3] and in data set [4] were 25 min and 11 min, respectively. The compound also showed an EC50 in data set [5] of 28 nM.

For the compound `Cc1cc(-c2ccco2)n(-c2ccc3c(c2)nc(COc2ccc(C(=N)N)cc2)n3C)n1`, the IC50 in data set [6] was 6000 nM. The EC50 in data set [5] worked out at 28000 nM.

In the case of `CCc1cc(-c2ccc(C)o2)n(-c2ccc3c(c2)nc(-c2ccc(C(N)=O)cc2)n3CC2CC2)n1`, the IC50 in data set [6] stood at 1000 nM. In data set [5], this compound gave an EC50 of 3500 nM.

In the case of `CCc1cc(-c2ccc(C)o2)n(-c2ccc3c(c2)nc(-c2ccc(C(N)=O)cc2)n3Cc2cccnc2)n1`, 360 nM corresponded to half-maximal inhibition in data set [6] (IC50). Besides, in data set [5], a half-maximal response (EC50) required 2600 nM.

In turn, `CCc1cc(-c2ccc(C)o2)n(-c2ccc3c(c2)nc(-c2ccc(C(N)=O)cc2)n3Cc2ccc(OC)c(O)c2)n1` registered an IC50 in data set [6] of 790 nM. Further, in data set [5], the EC50 was 640 nM.

Turning to `CCc1cc(-c2ccc(C)o2)n(-c2ccc3c(c2)nc(-c2ccc(C(N)=O)cc2)n3Cc2ccc(OC)nc2)n1`, the half-inhibitory concentration (IC50) in data set [6] was found to be 830 nM. In addition, in data set [5], the EC50 came to 3500 nM.

Compound `CCc1cc(-c2ccc(C)o2)n(-c2ccc3c(c2)nc(-c2ccc(C(N)=O)cc2)n3Cc2ccc(=O)[nH]c2)n1` returned a half-maximal inhibitory concentration (IC50) in data set [6] of 170 nM. The same compound showed an EC50 in data set [5] of 13000 nM.
